Published values gathered from unrelated publications.
Antigen peptide transporter 1/Antigen peptide transporter 2: Antigen peptide transporter 1/Antigen peptide transporter 2 (Homo sapiens, UniProt Q03518+Q03519)
Cnr1: Cannabinoid receptor 1 (Cnr1, Rattus norvegicus, UniProt P20272)
CP: CP (Tobacco mosaic virus, UniProt P69687)

| Compound | target | effect on | action | method | notes | endpoint | value |
| --- | --- | --- | --- | --- | --- | --- | --- |
| COc1ccc2cccc(C(CO)CNC(=O)CF)c2c1 (stereo not shown) | Melatonin receptor type 1B (MTNR1B, Homo sapiens, UniProt P49286) | β-arrestin recruitment | agonist |  |  | EC50 | 2.69 nM |
| C[C@H](N)C(=O)N[C@@H](CCCNC(=N)N)C(=O)N[C@@H](C)C(=O)N[C@@H](C)C(=O)N[C@@H](C)C(=O)N[C@@H](C)C(=O)N[C@@H](C)C(=O)N[C@@H](C)C(=O)N[C@@H](CCCCN)C(=O)O | Antigen peptide transporter 1/Antigen peptide transporter 2 | ligand displacement |  |  |  | IC50 | 7000 nM |
| O=C(/C=C/c1cccc(S(=O)(=O)Nc2ccccc2)c1)NO | Protein deacetylase HDAC6 (HDAC6, Homo sapiens, UniProt Q9UBN7) | cell-free assay |  |  |  | Kd | 520 nM |
| CC[C@H](C)[C@H](NC(=O)[C@H](CCCNC(=N)N)NC(=O)[C@H](C)N)C(=O)N[C@@H](CC(=O)O)C(=O)N[C@@H](CCCCN)C(=O)N1CCC[C@H]1C(=O)N[C@H](C(=O)N[C@@H](CC(C)C)C(=O)N[C@@H](C)C(=O)O)[C@@H](C)CC | Antigen peptide transporter 1/Antigen peptide transporter 2 | ligand displacement |  |  |  | IC50 | 500 nM |
| CCCCCn1c2ccccc2c2cc(CN3CCCCC3)ccc21 | Cnr1 | ligand displacement |  | radioligand | cell membranes | Ki | ~100 nM |
| CC(C)C[C@H](NC(=O)[C@H](CCC(=O)O)NC(=O)[C@@H](NC(=O)[C@H](CO)NC(=O)[C@H](CCCCN)NC(=O)[C@H](CCC(N)=O)NC(=O)[C@H](Cc1ccc(O)cc1)NC(=O)[C@H](CCCNC(=N)N)NC(=O)[C@H](CCCNC(=N)N)NC(=O)[C@H](C)N)[C@@H](C)O)C(=O)N[C@@H](C)C(=O)O | Antigen peptide transporter 1/Antigen peptide transporter 2 | ligand displacement |  |  |  | IC50 | 2600 nM |
| C/C(N)=N\C(=N/S(=O)(=O)c1ccc(C(F)(F)F)cc1)N1C[C@H](c2ccccc2)C(c2ccc(Cl)cc2)=N1 | Cnr1 | ligand displacement |  | radioligand | cell membranes | Ki | 8 nM |
| CNCC(=O)N[C@@H](CO)C(=O)N[C@H]1[C@H](O)[C@@H](O)[C@H](n2ccc(N)nc2=O)O[C@@H]1C(N)=O | CP | binding |  | MST |  | Kd | 9200 nM |
| CCCCCn1c2ccccc2c2cc(C(=O)NCC3CCN(CC(=O)NC(C)(C)C)CC3)ccc21 | Cnr1 | ligand displacement |  | radioligand |  | Ki | > 5000 nM |
| CC[C@H](C)[C@H](NC(=O)[C@H](CC(C)C)NC(=O)[C@@H](N)CO)C(=O)NCC(=O)N[C@@H](CCCCN)C(=O)N[C@H](C(N)=O)C(C)C | Proteinase-activated receptor 2 (F2RL1, Homo sapiens, UniProt P55085) | calcium signal | agonist |  |  | EC50 | 28200 nM |
| NC(=O)c1ncn([C@@H]2O[C@H](CO)[C@@H](O)[C@H]2O)n1 | CP | binding |  | MST |  | Kd | 120000 nM |
| COc1c(-c2ccccc2)oc2c(ccc3occc32)c1=O | Cyclin-dependent kinase 7, with cyclin H (CDK7, Homo sapiens, UniProt P50613) | enzyme activity | inhibitor | ADP detection |  | IC50 | > 100000 nM |
| C[C@H](NC(=O)[C@H](CCC(=O)O)NC(=O)[C@@H](NC(=O)[C@H](CO)NC(=O)[C@H](CCCCN)NC(=O)[C@H](CCC(N)=O)NC(=O)[C@H](Cc1ccc(O)cc1)NC(=O)[C@H](CCCNC(=N)N)NC(=O)[C@@H](N)CCCNC(=N)N)[C@@H](C)O)C(=O)O | Antigen peptide transporter 1/Antigen peptide transporter 2 | ligand displacement |  |  |  | IC50 | 700 nM |
